Measured values as given in PMC7391373 (ACS Omega, 2020).

Assays:
[1] = test system: P. falciparum 3D7 (chloroquine-sensitive); test: schizont maturation inhibition assay, 3D7 strain; format: cell-based, Plasmodium falciparum
Procedure, shortened: (§1)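 P. falciparum (3D7 chloroquine-sensitive; RKL-9 chloroquine-resistant) was cultured in A+ human erythrocytes in RPMI-1640 with 10% human AB+ serum. Ring-synchronized parasites (2–3% parasitemia, 1.8% final haematocrit) were exposed in duplicate to test compound at 1–16 μg/mL for 48 h at 37 °C, 5% CO2. Positive controls were chloroquine 10 μM and artesunate 2 μM. Schizont inhibition versus controls was scored on Giemsa smears. SI was calculated as CC50 (HeLa/fibroblasts) divided by IC50.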

[2] = test system: P. falciparum RKL-9 (chloroquine-resistant); test: schizont maturation inhibition assay, RKL-9 strain; format: cell-based, Plasmodium falciparum
Procedure, shortened: as §1

[3] = in vitro cytotoxicity, MTT assay, dermal fibroblasts; format: cell-based; settings: human, primary culture of normal human dermal fibroblasts
Procedure, shortened: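 HeLa cells and primary normal human dermal fibroblasts (fibroblasts used within seven passages) were kept in DMEM with 10% fetal calf serum and 2 mM glutamine at 37 °C, 5% CO2. Cells were seeded at 5000–10 000 per well; after 24 h they received test compound (10–640 μg) in duplicate for 48 h. MTT (1 mg/mL stock) was added for 1 h, formazan was dissolved in DMSO, and OD was read at 450 nm.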

[4] = test system: RAW 264.7 murine macrophage cells; test: determination of nitric oxide; format: cell-based
[5] = test system: Plasmodium berghei (NK-65); test: in vivo suppressive activity, Peter's 4 day test; settings: for chemosuppression (%), day 5 / parasitemia (%), day 5 / mean survival time (MST): mice; for parasitemia (%), day 28: surviving mice
Procedure, shortened: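 Peters 4-day suppressive test in Laca Swiss albino mice (6–8 weeks, 25 ± 2 g), five per group. On D0, mice received 1 × 10^6 P. berghei NK-65-infected erythrocytes i.p. Dosing began 1 h post-inoculation, oral, once daily D0–D3 (0.2 mL). Giemsa tail smears were taken 24 h after the last dose. Chemosuppression was calculated from mean parasitemia relative to infected controls. Survival and parasitemia were followed to day 28.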

[6] = biochemical assays, liver and kidney function tests; format: in vivo, Mus musculus
Procedure, shortened: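 In P. berghei-infected Laca mice (oral dosing once daily D0–D3), blood was collected from the tail vein on day 10 and from survivors on day 28. Serum ALP, SGOT, SGPT and bilirubin (liver) and urea and creatinine (kidney) were measured with commercial diagnostic kits. Data are mean ± SD, five mice per group.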

[7] = acute toxicity; oral administration; cited from earlier work
[8] = monotherapy 10 mg/kg oral OD D0–D3
[9] = monotherapy 20 mg/kg oral OD D0–D3
[10] = monotherapy 50 mg/kg oral OD D0–D3
[11] = monotherapy 100 mg/kg oral OD D0–D3
[12] = monotherapy 4 mg/kg oral OD D0–D3

Structure (SMILES): COC(=O)[C@@H]1Cc2c([nH]c3ccccc23)[C@@H](c2ccc3c(c2)OCO3)N1 [9a, (1R,3S)-methyl 1-(benzo[d][1,3]dioxol-5-yl)-2,3,4,9-tetrahydro-1H-pyrido[3,4-b]indole-3-carboxylate]
- selectivity index (SI) ([1]; CC50 / IC50 on 3D7): > 10
- IC50 ([1]; Plasmodium falciparum, 3D7, 48 h, 3D7 strain, 48 h): < 1 µg/mL
- inhibition at 1 µg/mL ([1]; Plasmodium falciparum, 3D7, read-out: inhibition (schizont maturation)): > 75%
- selectivity index (SI) ([2]; CC50 / IC50 on RKL-9): > 10
- IC50 ([2]; Plasmodium falciparum, 48 h, RKL-9 strain): < 1 µg/mL
- inhibition at 1 µg/mL ([2]; Plasmodium falciparum, read-out: inhibition (schizont maturation)): > 75%
- viability at 48 h, 640 μg/mL [3]: 56.5 ± 5.07%
- nitrite production from macrophages ([4]; 100 μg/mL): comparable to the normal cells
- chemosuppression (%), day 5 [5, 8]: 40.49%
- parasitemia (%), day 5 [5, 8]: 17.31 ± 2.40 (n = 5) %
- chemosuppression (%), day 5 [5, 9]: 46.82%
- parasitemia (%), day 5 [5, 9]: 15.47 ± 2.69 (n = 5) %
- chemosuppression (%), day 5 [5, 10]: 64.76%
- parasitemia (%), day 5 [5, 10]: 10.25 ± 4.93 (n = 5) %
- parasitemia (%), day 28 [5, 10]: 3.43 ± 0.51 (n = 2) %
- mean survival time (MST) ([5]; monotherapy 50 mg/kg): 21.8 ± 6.09 days
- chemosuppression (%), day 5 [5, 11]: 91.19%
- parasitemia (%), day 5 [5, 11]: 2.56 ± 1.71 (n = 5) %
- parasitemia (%), day 28 [5, 11]: 2.41 ± 0.97 (n = 3) %
- mean survival time (MST) ([5]; monotherapy 100 mg/kg): 22.6 ± 7.79 days
- levels of renal function biomarkers (creatinine, urea) ([6]; monotherapy 100 mg/kg): within the normal range
- levels of ALP, SGOT, SGPT, and bilirubin ([6]; monotherapy 50 and 100 mg/kg, day 10 and day 28): within normal range
- LD50 [7]: > 4000 mg/kg

Structure (SMILES): C[C@H]1[C@H](OC(=O)CCC(=O)O)O[C@@H]2O[C@@]3(C)CC[C@H]4[C@H](C)CC[C@@H]1[C@@]24OO3 [artesunate, reference compound]
- inhibition at 2 µM ([1]; Plasmodium falciparum, 3D7): 100%
- inhibition at 2 µM ([2]; Plasmodium falciparum): 100%
- nitrite production from macrophages ([4]; 2 μM): comparable to the normal cells
- chemosuppression (%), day 5 [5, 12]: 94.01%
- parasitemia (%), day 5 [5, 12]: 1.74 ± 0.83 (n = 5) %
- mean survival time (MST) ([5]; monotherapy 4 mg/kg): 18.6 ± 2.19 days
- chemosuppression (%), day 5 [5, 10]: 99.89%
- parasitemia (%), day 5 [5, 10]: 0.03 ± 0.01 (n = 5) %
- parasitemia (%), day 28 [5, 10]: 0 ± 0 (n = 2) %
- mean survival time (MST) ([5]; monotherapy 50 mg/kg): 22.4 ± 5.77 days

Structure (SMILES): CCN(CC)CCCC(C)Nc1ccnc2cc(Cl)ccc12 (centres unmarked) [chloroquine, reference compound]
- inhibition at 10 µM ([1]; Plasmodium falciparum, 3D7): 96.8%
- inhibition at 10 µM ([2]; Plasmodium falciparum): 96.8%
- chemosuppression (%), day 5 [5, 8]: 94.22%
- parasitemia (%), day 5 [5, 8]: 1.68 ± 1.06 (n = 5) %
- parasitemia (%), day 28 [5, 8]: 0 ± 0 (n = 5) %
